Measurements of several laboratories.
Target: Receptor tyrosine-protein kinase erbB-4 (ERBB4, Homo sapiens, UniProt Q15303)

SMILES	assay	setting	endpoint	value
C#Cc1n[nH]c2c(-c3cn([C@@H](C)c4ccccc4)c(=O)[nH]c3=O)cc(F)cc12	enzyme activity, inhibitor	0.1 µM	inhibition	-16.5%
COc1ncccc1-c1cnn2ccc(N3CCN(C(=O)OC(C)C)CC3)nc12	binding, competition with immobilised ligand	1 µM	remaining binding	100%
CC(C)(C)c1cc(C=C(C#N)C#N)cc(Br)c1O	enzyme activity, inhibitor	0.5 µM	remaining activity	94%
Cc1nn(C)cc1-c1nc2c(N3CCN(Cc4ccc(Cl)cc4)CC3)c(Cl)cnc2[nH]1	binding, competition with immobilised ligand	1 µM	remaining binding	100%
N#CC1(c2ccccn2)CCN(Cc2cc(C(=O)O)c(=O)n3ccccc23)CC1	cell-free assay, competition with immobilised ligand	1 µM	remaining binding	72%
Cn1cc(-c2cc(F)cc(N3CCn4c(cc5c4CCCC5)C3=O)c2CO)cc(Nc2ccc(N3CCN(C4COC4)CC3)cn2)c1=O	enzyme activity, inhibitor	0.1 µM	inhibition	8%
C#Cc1n[nH]c2c(-c3cn([C@@H](C)c4ccccn4)c(=O)[nH]c3=O)cc(F)cc12	enzyme activity, inhibitor	0.1 µM	inhibition	-15.6%
Cn1cncc1[C@@](O)(COc1ccc(C#N)cc1-c1ccc(OC(F)(F)F)cc1)c1ccc(C#N)cc1	cell-free assay, competition with immobilised ligand	1 µM	remaining binding	100%
COc1cc(Nc2ncc(F)c(Nc3ccc4c(n3)NC(=O)C(C)(C)O4)n2)cc(OC)c1OC	binding, competition with immobilised ligand	10 µM	inhibition	89%
O=c1[nH]c2ccccc2n1C1CCN(Cc2ccc(-c3[nH]c4cc5ncnc5cc4nc3-c3ccccc3)cc2)CC1	cell-free assay	0.5 µM	remaining signal	105%
Cn1cc(-c2cccc(N3CCc4c(sc5c4CC(C)(C)C5)C3=O)c2CO)cc(Nc2ccncn2)c1=O	enzyme activity, inhibitor	1 µM	inhibition	0%
Nc1ncc(-c2nc(N3CCOCC3)nc(N3CCOCC3)n2)c(C(F)F)n1	binding, competition with immobilised ligand	10 µM	remaining binding	60%
